The values that follow come from ChEMBL document CHEMBL4138298, “Synthesis of Novel Tetrahydroisoquinoline CXCR4 Antagonists with Rigidified Side-Chains” (ACS Med Chem Lett, 2018).

Series [1] addresses T1, C-X-C chemokine receptor type 4 (Homo sapiens, UniProt P61073). Briefly: Antagonist activity at CXCR4 in human CCRF-CEM cells assessed as inhibition of CXCL12-mediated calcium flux incubated for 25 mins followed by CXCL12 stimulation measured for 90 secs. The class given is functional, cell-based.
Series [2] is described as follows: Metabolic stability in rat liver microsomes assessed as parent compound remaining. The class given is ADME, microsome.
Series [3] in a line: Metabolic stability in human liver microsomes assessed as parent compound remaining. The class given is ADME, microsome.
A short description of series [4]: Metabolic stability in mouse liver microsomes assessed as parent compound remaining. The class given is ADME, microsome.
Series [5] can be described thus: Permeability of the compound in pH 5.5 buffer after 4 hrs by PAMPA. The class given is ADME. To be noted: for Papp at 4 h: PAMPA, pH 5.5, read-out: permeability; for permeability: pampa, pH 5.5, 4 h, 4 h. The method in brief:
(§1)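 Parallel artificial membrane permeability assay (PAMPA) for passive transcellular permeability, run at pH 7.4 and at pH 5.5, with permeability reported in nm/s.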

A further series concerns the target Cytochrome P450 2D6 (Homo sapiens, UniProt P10635). Briefly: Inhibition of recombinant human CYP2D6 expressed in insect microsomes using AMMC as substrate preincubated for 30 mins followed by NADPH addition measured after 45 mins by fluorescence assay. The class given is ADME.
Series [6] addresses T2, Muscarinic acetylcholine receptor M3 (Homo sapiens, UniProt P20309). As to the kind of experiment: Antagonist activity at mAChR M3 in human CCRF-CEM cells assessed as inhibition of acetylcholine-mediated calcium flux incubated for 25 mins followed by acetylcholine stimulation measured for 90 secs. The class given is functional, cell-based.
Target sequence in this assay (P20309 whole entry): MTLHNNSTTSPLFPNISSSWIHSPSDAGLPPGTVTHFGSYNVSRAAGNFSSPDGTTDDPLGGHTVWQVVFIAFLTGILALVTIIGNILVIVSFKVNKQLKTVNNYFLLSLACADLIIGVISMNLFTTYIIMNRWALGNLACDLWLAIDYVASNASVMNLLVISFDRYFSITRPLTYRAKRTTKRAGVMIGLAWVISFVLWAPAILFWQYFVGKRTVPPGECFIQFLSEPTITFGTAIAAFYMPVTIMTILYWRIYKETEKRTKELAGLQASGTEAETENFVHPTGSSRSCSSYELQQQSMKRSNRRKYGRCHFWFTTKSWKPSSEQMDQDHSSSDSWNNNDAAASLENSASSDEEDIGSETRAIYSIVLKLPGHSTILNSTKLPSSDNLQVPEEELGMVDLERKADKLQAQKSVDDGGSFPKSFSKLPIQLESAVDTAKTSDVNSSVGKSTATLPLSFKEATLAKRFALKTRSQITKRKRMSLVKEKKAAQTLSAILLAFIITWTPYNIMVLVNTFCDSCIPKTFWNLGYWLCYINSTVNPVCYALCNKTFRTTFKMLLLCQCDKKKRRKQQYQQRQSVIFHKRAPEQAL
For a further series, the target named is Cytochrome P450 3A4 (Homo sapiens, UniProt P08684). Briefly: Inhibition of CYP3A4 (unknown origin) using BFC as substrate. The class given is ADME.
Series [7] is described as follows: Permeability of the compound in pH 7.4 buffer after 4 hrs by PAMPA. The following applies: read-out: permeability. The class given is ADME. The method in brief:
as §1

Series [8] has as its target T1, C-X-C chemokine receptor type 4. Briefly: Agonist activity at CXCR4 in human CCRF-CEM cells assessed as increase in calcium flux incubated for 90 secs. The class given is functional, cell-based.
The target of series [9] is T2, Muscarinic acetylcholine receptor M3. Briefly: Agonist activity at mAChR M3 in human CCRF-CEM cells assessed as increase in calcium flux incubated for 90 secs. The class given is functional, cell-based.
Target sequence in this assay (P20309 whole entry, looked up): as the sequence (P20309 whole entry) above
The target of the next series is T3, Cytochrome P450 2C8 (Homo sapiens, UniProt P10632).
T3 sequence (P10632 whole entry): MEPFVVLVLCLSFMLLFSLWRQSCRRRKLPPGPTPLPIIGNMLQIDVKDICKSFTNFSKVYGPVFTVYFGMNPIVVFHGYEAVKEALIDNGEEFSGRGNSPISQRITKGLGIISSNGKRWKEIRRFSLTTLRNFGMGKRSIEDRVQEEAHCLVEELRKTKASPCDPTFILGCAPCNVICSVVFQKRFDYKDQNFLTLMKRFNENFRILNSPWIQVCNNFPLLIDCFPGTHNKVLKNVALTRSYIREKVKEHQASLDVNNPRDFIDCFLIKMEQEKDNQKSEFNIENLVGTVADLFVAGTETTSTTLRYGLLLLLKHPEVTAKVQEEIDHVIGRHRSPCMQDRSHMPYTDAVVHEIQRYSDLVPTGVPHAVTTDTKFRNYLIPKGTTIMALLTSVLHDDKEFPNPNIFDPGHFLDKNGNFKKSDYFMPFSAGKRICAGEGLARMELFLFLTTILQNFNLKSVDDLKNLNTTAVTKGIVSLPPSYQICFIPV
As to the kind of experiment: Inhibition of CYP2C8 (unknown origin). The class given is ADME.

The next series concerns the target Cytochrome P450 2C19 (Homo sapiens, UniProt P33261). Briefly: Inhibition of CYP2C19 (unknown origin). The class given is ADME.
For series [10], the target named is T2, Muscarinic acetylcholine receptor M3. As to the kind of experiment: Antagonist activity at mAChR M3 in human CCRF-CEM cells assessed as inhibition of acetylcholine-mediated calcium flux incubated for 25 mins followed by acetylcholine stimulation measured for 90 secs relative to control. The class given is functional, cell-based.
Target sequence in this assay (P20309 whole entry, looked up): as the sequence (P20309 whole entry) above

SMILES strings stand for the structures. The source made the active and inactive calls. The calls are words filed in the database; no cut-off is given here. Bounds are passed on as bounds.

Cytochrome P450 2D6, sequence (P10635 whole entry): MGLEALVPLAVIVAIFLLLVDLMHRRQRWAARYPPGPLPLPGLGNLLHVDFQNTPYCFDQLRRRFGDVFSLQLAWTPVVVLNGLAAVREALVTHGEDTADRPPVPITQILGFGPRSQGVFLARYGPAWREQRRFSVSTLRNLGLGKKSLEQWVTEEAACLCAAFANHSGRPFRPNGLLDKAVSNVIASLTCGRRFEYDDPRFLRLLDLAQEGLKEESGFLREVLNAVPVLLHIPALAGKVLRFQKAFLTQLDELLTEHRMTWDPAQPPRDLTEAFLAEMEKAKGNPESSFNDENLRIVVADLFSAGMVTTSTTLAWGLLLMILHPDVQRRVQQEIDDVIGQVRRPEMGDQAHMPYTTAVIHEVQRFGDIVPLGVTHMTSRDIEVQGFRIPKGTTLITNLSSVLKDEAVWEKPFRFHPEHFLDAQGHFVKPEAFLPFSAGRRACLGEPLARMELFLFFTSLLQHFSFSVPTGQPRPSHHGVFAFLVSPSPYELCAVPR
Cytochrome P450 3A4, sequence (P08684 whole entry): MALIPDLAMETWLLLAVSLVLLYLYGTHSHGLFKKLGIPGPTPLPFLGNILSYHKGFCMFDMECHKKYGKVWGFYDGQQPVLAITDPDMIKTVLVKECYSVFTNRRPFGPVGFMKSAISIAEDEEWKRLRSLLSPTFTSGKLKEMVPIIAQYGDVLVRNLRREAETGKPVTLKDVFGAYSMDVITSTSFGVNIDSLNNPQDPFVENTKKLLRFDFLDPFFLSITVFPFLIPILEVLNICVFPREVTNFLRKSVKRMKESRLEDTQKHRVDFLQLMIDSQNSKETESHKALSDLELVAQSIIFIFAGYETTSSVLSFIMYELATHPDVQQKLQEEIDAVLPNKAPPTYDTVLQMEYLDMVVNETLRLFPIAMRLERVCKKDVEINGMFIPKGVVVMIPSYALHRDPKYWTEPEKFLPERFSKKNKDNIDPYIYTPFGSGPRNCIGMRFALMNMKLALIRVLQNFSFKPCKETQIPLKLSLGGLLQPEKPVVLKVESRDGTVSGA
T1 sequence (P61073 whole entry): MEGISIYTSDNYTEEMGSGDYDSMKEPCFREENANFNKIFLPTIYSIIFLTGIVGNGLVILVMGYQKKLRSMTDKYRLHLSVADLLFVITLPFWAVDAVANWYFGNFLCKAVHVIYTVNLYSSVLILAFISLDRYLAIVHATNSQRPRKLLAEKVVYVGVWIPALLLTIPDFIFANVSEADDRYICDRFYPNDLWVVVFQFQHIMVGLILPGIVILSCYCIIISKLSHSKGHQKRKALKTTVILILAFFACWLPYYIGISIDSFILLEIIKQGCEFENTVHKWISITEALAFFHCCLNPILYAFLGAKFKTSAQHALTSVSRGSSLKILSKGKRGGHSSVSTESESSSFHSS
Cytochrome P450 2C19, sequence (P33261 whole entry): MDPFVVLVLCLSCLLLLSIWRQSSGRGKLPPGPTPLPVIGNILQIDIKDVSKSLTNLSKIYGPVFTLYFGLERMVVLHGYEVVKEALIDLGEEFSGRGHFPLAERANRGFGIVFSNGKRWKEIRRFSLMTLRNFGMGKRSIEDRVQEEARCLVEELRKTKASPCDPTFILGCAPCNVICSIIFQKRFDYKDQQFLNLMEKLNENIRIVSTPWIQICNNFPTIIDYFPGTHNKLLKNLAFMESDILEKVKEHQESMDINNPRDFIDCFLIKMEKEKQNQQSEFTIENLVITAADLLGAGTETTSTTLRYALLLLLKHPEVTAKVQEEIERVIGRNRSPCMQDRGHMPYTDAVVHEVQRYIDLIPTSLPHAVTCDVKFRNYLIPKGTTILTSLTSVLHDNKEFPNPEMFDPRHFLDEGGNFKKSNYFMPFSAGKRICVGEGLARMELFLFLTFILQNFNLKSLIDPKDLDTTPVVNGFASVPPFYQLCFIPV

Turning to `NCC1=C(CN(C[C@H]2Cc3ccccc3CN2)[C@H]2CCCc3cccnc32)CCCC1`, the 50% inhibitory concentration (IC50) worked out at 230 nM in series [1], 180 nM at Cytochrome P450 2D6 and 23000 nM in series [6]. The Stability in series [2] is 1%; in series [3] it was 65%; in series [4], 2%. Moreover, in series [5], the Papp at 4 h came to 17 ×10⁻⁶ cm/s.
Consider `C/C(=C/CN(C[C@H]1Cc2ccccc2CN1)[C@H]1CCCc2cccnc21)CN`, for which the half-inhibitory concentration (IC50) in series [1] was 8.6 nM; on Cytochrome P450 3A4, above 20000 nM; on Cytochrome P450 2D6 it was below 27 nM; in series [6], 32 nM. Further, the values for the Stability in [2], in [3] and in series [4] were 1%, 100% and 2%, respectively. Besides, the Papp at 4 h came to 1.1 ×10⁻⁶ cm/s in [7] and 0.4 ×10⁻⁶ cm/s in series [5].
As to `FC1(F)CCC(NC/C=C\CN(C[C@H]2Cc3ccccc3CN2)[C@H]2CCCc3cccnc32)CC1`, the outcome in series [8] and in series [9] was Active. The Stability is 1% in series [2], 44% in series [3] and 3% in series [4]. Moreover, in series [7], the Papp at 4 h came to 1.3 ×10⁻⁶ cm/s. Moreover, the half-maximal inhibitory concentration (IC50) at Cytochrome P450 2D6 was 540 nM; in series [6], 11000 nM.
Consider `N[C@H]1CC[C@H](CN(C[C@H]2Cc3ccccc3CN2)[C@H]2CCCc3cccnc32)CC1`, for which the IC50 in [1] is 280 nM; against Cytochrome P450 3A4, 10000 nM; at Cytochrome P450 2D6 it was 760 nM; in series [6], above 33000 nM. Also, the Stability in series [2] amounted to 51%; in [3], 39%; in [4] it was 44%. The Papp at 4 h in [7] amounted to 1.2 ×10⁻⁶ cm/s.
Regarding `N[C@H]1CC[C@H](N(C[C@H]2Cc3ccccc3CN2)[C@H]2CCCc3cccnc32)CC1`, the half-inhibitory concentration (IC50) in series [1] is 34 nM; against Cytochrome P450 3A4 it was above 20000 nM; at Cytochrome P450 2D6, 2500 nM; in series [6] it was above 33000 nM. For the same compound, the Stability in series [2] is reported as 71%; in series [3] it was 95%; in [4], 77%. Moreover, the Papp at 4 h in series [7] worked out at 3.7 ×10⁻⁶ cm/s; in [5] it was 0.6 ×10⁻⁶ cm/s.
Consider `NC/C=C\CN(C[C@H]1Cc2ccccc2CN1)[C@H]1CCCc2cccnc21`, for which the IC50 is 10 nM in [1] and 610 nM in [6]. Further, the Stability was 4% in [2], 100% in series [3] and 4% in series [4]. Further, the Papp at 4 h in [7] amounted to 57 ×10⁻⁶ cm/s.
Take `C/C(CN(C[C@H]1Cc2ccccc2CN1)[C@H]1CCCc2cccnc21)=C(/F)CN`: the IC50 in series [1] was 1800 nM; against Cytochrome P450 3A4, 1800 nM; at Cytochrome P450 2C8 it was 18000 nM; at Cytochrome P450 2D6, 110 nM; in [6] it was above 17000 nM. Further, the Stability in [2] is given as 61%; in series [3] it was 35%; in [4], 15%. The Papp at 4 h in [7] is 70 ×10⁻⁶ cm/s.
`NC[C@H]1CC[C@H](CN(C[C@H]2Cc3ccccc3CN2)[C@H]2CCCc3cccnc32)CC1`: the Stability in series [2] was determined as 86%; in [3], 63%; in series [4] it was 92%. Moreover, the half-maximal inhibitory concentration (IC50) on Cytochrome P450 2C8 is 4100 nM; on Cytochrome P450 2D6 it was 12000 nM; in series [6], 10000 nM; against Cytochrome P450 2C19, 9100 nM.
As for `C/C(CN)=C(\F)CN(C[C@H]1Cc2ccccc2CN1)[C@H]1CCCc2cccnc21`, the IC50 in series [1] is 28 nM; on Cytochrome P450 3A4 it was 15000 nM; at Cytochrome P450 2D6 it was 59 nM; in series [6], 770 nM. The Stability is given as 2% in series [2], 100% in series [3] and 2% in [4]. The Papp at 4 h stood at 49 ×10⁻⁶ cm/s in [7] and 5 ×10⁻⁶ cm/s in [5].
For `NCC1CC1CN(C[C@H]1Cc2ccccc2CN1)[C@H]1CCCc2cccnc21` (single isomer, unassigned; diastereomer 1) [listing 1 of 2 here], the inhibition in [10] was found to be 51%.
For `NCC1CC1CN(C[C@H]1Cc2ccccc2CN1)[C@H]1CCCc2cccnc21` (single isomer, unassigned; diastereomer 1) [listing 2 of 2 here], the results for the half-maximal inhibitory concentration (IC50) (in series [1]; on Cytochrome P450 2D6; in [6]) were 6.4 nM, 540 nM and above 33000 nM, respectively. For the same compound, the Stability in [2] turned out to be 1%; in series [3] it was 100%; in [4], 1%. Further, the Papp at 4 h in [7] stood at 13 ×10⁻⁶ cm/s. In addition, the permeability in series [5] was determined as 0.8 ×10⁻⁶ cm/s.
On to `N[C@H]1CC[C@@H](N(C[C@H]2Cc3ccccc3CN2)[C@H]2CCCc3cccnc32)CC1`, for which the IC50 in series [1] was 1800 nM; at Cytochrome P450 3A4 it was above 20000 nM; at Cytochrome P450 2D6, 81 nM; in series [6] it was above 33000 nM. The Stability in [2] worked out at 24%; in series [3], 86%; in [4], 56%. For the same compound, the Papp at 4 h in series [5] was found to be 1 ×10⁻⁶ cm/s.
`C/C(CN(C[C@H]1Cc2ccccc2CN1)[C@H]1CCCc2cccnc21)=C(\F)CN`: the Stability turned out to be 6% in series [2], 51% in [3] and 1% in [4]. Besides, the figures for the IC50 (on Cytochrome P450 3A4; on Cytochrome P450 2D6; in series [6]) were 13000 nM, 190 nM and 9600 nM, respectively. Moreover, the results for the Papp at 4 h in series [7] and in [5] were 55 ×10⁻⁶ cm/s and 28 ×10⁻⁶ cm/s, respectively.
`C/C(CN)=C(/F)CN(C[C@H]1Cc2ccccc2CN1)[C@H]1CCCc2cccnc21`: the IC50 turned out to be 44 nM in [1]; 2400 nM at Cytochrome P450 3A4; 140 nM on Cytochrome P450 2D6; 8800 nM in series [6]; 19000 nM on Cytochrome P450 2C19. Besides, the values for the Stability in series [2], in [3] and in series [4] were 72%, 97% and 61%, respectively. Also, the Papp at 4 h in series [7] worked out at 22 ×10⁻⁶ cm/s.
As for `NC(=O)NC/C=C\CN(C[C@H]1Cc2ccccc2CN1)[C@H]1CCCc2cccnc21`, the 50% inhibitory concentration (IC50) in series [1] is 210 nM; at Cytochrome P450 2D6 it was 470 nM; in series [6], above 16000 nM. Also, the Stability was 2% in series [2], 73% in series [3] and 2% in series [4]. For the same compound, the values for the Papp at 4 h in [7] and in series [5] were 11 ×10⁻⁶ cm/s and 1.3 ×10⁻⁶ cm/s, respectively.
On to `C/C(=C/CN)CN(C[C@H]1Cc2ccccc2CN1)[C@H]1CCCc2cccnc21`, for which the Stability in series [2] is given as 2%; in [3] it was 96%; in series [4], 2%. Further, the half-inhibitory concentration (IC50) is above 20000 nM at Cytochrome P450 3A4, 88 nM on Cytochrome P450 2D6 and 1100 nM in series [6]. Further, the figures for the Papp at 4 h in [7] and in series [5] were 25 ×10⁻⁶ cm/s and 8.3 ×10⁻⁶ cm/s, respectively.
On to `NCC1CC1CN(C[C@H]1Cc2ccccc2CN1)[C@H]1CCCc2cccnc21` (single isomer, unassigned; diastereomer 2), for which the IC50 is 13 nM in series [1], 270 nM on Cytochrome P450 2D6 and 13000 nM in series [6]. Moreover, the Stability in series [4] is 4%. Moreover, the permeability in series [5] is 8.8 ×10⁻⁶ cm/s.
